Most compounds without a hit are left out; they make up all but 3.7% or so of the library.
CHO parental Ca: counter-screen for OX1R antagonists: effect in parental CHO cells | AID 463079 | parental CHO-K1, ATP-induced calcium, Fluo-8 fluorescence | inhibition, % at 5.6 µM | 330,000 compounds, 0.63% hits;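 active means inhibition above that plate's mean sample inhibition plus 3 SD, cut at about 26% in these data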;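 further: 0% = ATP-challenged DMSO wells and 100% = DMSO wells without ATP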
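Assay system: untransfected parental CHO cell line. Also added: ATP agonist challenge. Dosing: one dose, 5.6 µM nominal. Measured by: Fluo-8 fluorescence. Read-out: % inhibition. Benchmarks: ATP wells versus no-ATP DMSO wells. Repeats: no replicates.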
OX1R antag-1: antagonists of human orexin 1 receptor. inhibition, % at 5 µM. 330,000 compounds, 0.43% hits. AID 434989. CHO/OX1R cells, Fluo-8 calcium fluorescence, orexin A;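 active means inhibition above its plate's threshold, mean inhibition of all tested compounds on the plate plus 3 SD, cut at about 37% in these data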;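 further: 0% = orexin A challenge wells and 100% = SB-334867-A antagonist wells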
GPR7 antag: antagonists of human GPR7 (neuropeptides B/W receptor 1) | P48145 | GPR7-expressing cells, fluorescence antagonist assay | inhibition, % at 4.4 µM | 290,000 compounds, 1.1% hits; in the data active means inhibition above about 16%, passing the limit was not always enough;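 further: cells stimulated with the agonist NPW; 0% = agonist with vehicle and 100% = vehicle without agonist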
EP2 antag: blocks the human prostaglandin E2 receptor EP2. P43116. C6 glioma cells expressing human EP2, cAMP TR-FRET; cells stimulated with saturating PGE2. inhibition, % at 25 µM. 260,000 compounds, 0.52% hits;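 active means percent inhibition above 40 after rounding to a whole number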;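 further: rat C6 glioma host cells with rolipram phosphodiesterase inhibitor present; the protocol text gives 20 µM as final concentration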
Target sequence (P43116 whole entry, looked up): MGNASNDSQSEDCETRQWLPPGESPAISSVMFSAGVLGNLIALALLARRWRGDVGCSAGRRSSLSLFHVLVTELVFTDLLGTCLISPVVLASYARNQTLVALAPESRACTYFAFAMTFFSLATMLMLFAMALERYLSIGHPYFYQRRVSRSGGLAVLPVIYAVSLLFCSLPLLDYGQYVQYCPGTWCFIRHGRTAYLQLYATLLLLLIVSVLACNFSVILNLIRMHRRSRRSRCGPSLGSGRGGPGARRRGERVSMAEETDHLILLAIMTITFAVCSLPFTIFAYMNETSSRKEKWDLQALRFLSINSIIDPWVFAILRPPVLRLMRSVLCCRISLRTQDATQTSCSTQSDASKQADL
EP2 modulator: modulates human prostaglandin E2 receptor EP2 signaling; EP2-expressing cells, cAMP HTRF FRET, PGE2 co-stimulation; AID 940; induction, % at 25 µM; 260,000 compounds, 0.83% hits;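 active means compounds whose cAMP rise, as percent of the full-agonist control response, exceeds 60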;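 further: rat C6 glioma line stably carrying human EP2 under a CMV promoter; the protocol text gives 20 µM as final concentration; 100% = response of wells given 1 µM PGE2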
OX1R antag-2: blocks the human orexin 1 receptor. O43613. AID 485270. OX1R-expressing cells, FRET antagonist read-out. 330,000 compounds, 1.8% hits. inhibition, % at 6.6 µM; in the data active means inhibition mostly above about 38%, no sharp cut-off; inactive means mostly below about 40%;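 further: 0% = agonist challenge alone and 100% = reference antagonist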
GPR7 antag cf: confirmation of human GPR7 antagonists; shares compounds with GPR7 antag; AID 1952; inhibition, % at 4.4 µM; 2,400 compounds, 52% hits; GPR7-expressing cells, calcium fluorescence antagonist mode; in the data active means inhibition above about 24%;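 further: stimulated with the GPR7 agonist NPW; 0% = agonist plus vehicle and 100% = vehicle alone without agonist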
MCHR1 antagonist: counter-screen for GPR7 antagonists: antagonists of human MCHR1; shares compounds with GPR7 antag; MCHR1-expressing cells, fluorescence antagonist assay; inhibition, % at 4.4 µM; 2,400 compounds, 62% hits; AID 2148; in the data active means inhibition above about 22%;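 further: 0% = vehicle with agonist and 100% = vehicle without agonist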
The depositor's hits bear a star.

`C=CCOc1cccc(C2/C(=C(\O)c3ccc(F)cc3)C(=O)C(=O)N2CCN(C)C)c1` (stereo unspecified) gave CHO parental Ca -11, OX1R antag-1 -10, GPR7 antag 2, EP2 antag 14, EP2 modulator -13 and OX1R antag-2 11.
For C=CCS(=O)(=O)N1CCCC(Cc2ccccc2C)(C(=O)OCC)C1 (stereo unspecified) the results were CHO parental Ca -11, OX1R antag-1 -14, GPR7 antag 31*, OX1R antag-2 23, GPR7 antag cf 3 and MCHR1 antagonist -1.
COc1ccc(N(C(=O)C2CCCCC2)S(=O)(=O)c2cccc3cccnc23)cc1 was read as CHO parental Ca -4, OX1R antag-1 -35, GPR7 antag 21*, EP2 antag 6, EP2 modulator 21, OX1R antag-2 11, GPR7 antag cf 1 and MCHR1 antagonist 12.
Cc1cc(C)c2cc(CN(CC3CCCO3)C(c3nnnn3C(C)(C)C)C(C)C)c(=O)[nH]c2c1 (stereo unspecified) was read as EP2 antag 10 and EP2 modulator 0.
Screening O=C(O)CCN1CCCC1 returned EP2 antag 5 and EP2 modulator 16.
`COc1ccc(NC(=O)N(CCC(C)C)C(C)c2ccccn2)c(OC)c1` (stereo unspecified) gave CHO parental Ca -19, OX1R antag-1 -26, GPR7 antag 6, EP2 antag 12, EP2 modulator 40 and OX1R antag-2 7.
Screening C[C@@H](C(=O)Nc1ccc2ccccc2c1)[C@@H]1C[C@@]1(C)[C@@H](NC(=O)c1ccccc1)c1ccccc1 returned CHO parental Ca -14, OX1R antag-1 -19, GPR7 antag 6, EP2 antag 3, EP2 modulator 36 and OX1R antag-2 21.
For CC1(c2ccc(OC(F)F)cc2)NC(=O)N(CC(=O)Nc2ccc(Cl)cc2F)C1=O (stereo unspecified) the results were CHO parental Ca 22, OX1R antag-1 18, GPR7 antag 55*, OX1R antag-2 11, GPR7 antag cf 67* and MCHR1 antagonist 64*.
C[C@H]1CCC[C@]2(CC(=O)c3cc(F)ccc3O2)C1 was read as CHO parental Ca -6, OX1R antag-1 12 and OX1R antag-2 3.
For COc1ccc(-c2nnc(SC(C)C(=O)NCc3ccc4c(c3)OCO4)n2Cc2ccco2)cc1 (stereo unspecified) the results were CHO parental Ca -29, OX1R antag-1 -24, GPR7 antag 48*, EP2 antag 7, EP2 modulator 34, OX1R antag-2 30, GPR7 antag cf 39* and MCHR1 antagonist 23*.
Screening CCOn1c(=O)c(-c2ccccc2)[n+]([O-])c2ccccc21 returned CHO parental Ca 1, OX1R antag-1 -27, GPR7 antag 8 and OX1R antag-2 25.
For Nc1ccc(C(=O)O)c(O)c1 the results were CHO parental Ca 2, OX1R antag-1 3, GPR7 antag -4, EP2 antag 5, EP2 modulator 7 and OX1R antag-2 20.
Screening CS(=O)c1nc(-c2ccc(Br)cc2)cc(-c2ccccc2)c1C#N (stereo unspecified) returned CHO parental Ca 84*, OX1R antag-1 81*, GPR7 antag 54*, EP2 antag 15, EP2 modulator 11, OX1R antag-2 23, GPR7 antag cf 97* and MCHR1 antagonist 101*.
Screening COc1ccc(N=C2SCC(c3ccc([N+](=O)[O-])cc3)=NN2CCO)cc1 returned CHO parental Ca -18, OX1R antag-1 -3, GPR7 antag 32*, EP2 antag 11, EP2 modulator -53, OX1R antag-2 5, GPR7 antag cf 28* and MCHR1 antagonist 40*.
Screening O=C(CN1C(=O)S/C(=C\C=C\c2ccccc2)C1=O)Nc1ccc(C(=O)O)cc1 returned CHO parental Ca -1, OX1R antag-1 -1, GPR7 antag 7, EP2 antag 6, EP2 modulator -4 and OX1R antag-2 25.

Screening data deposited in PubChem BioAssay by several laboratories.
